Starred links: 1 amine or outer side, 2 acyl side, 3 side chain; linkers in the order of their positions; H or OH if unused. Positions of bridges follow the written chain, without caps; N, C: chain ends. Non-standard residues stand in square brackets, D forms with d. Residues, ends and D or L forms follow the SMILES beside them. ξ: configuration not given here. *: point of attachment. CH2CONHCH2CH2NHCOCH2 = O=C(C[*:1])NCCNC(=O)C[*:2]; Propanoyl(3,3-Ph2) = O=C(CC(c1ccccc1)c1ccccc1)*; Pyridine(2,6-diCH2) = c1cc(C[*:1])nc(C[*:2])c1; X2 = O=C(CC(c1ccccc1)(c1ccccc1)c1ccccc1)*; dDip = N[C@@H](C(=O)O)C(c1ccccc1)c1ccccc1; X5 = c1cc(Cc2cccc(C[*:2])c2)cc(C[*:1])c1; Dip = N[C@H](C(=O)O)C(c1ccccc1)c1ccccc1; X7 = c1cc(Oc2ccc(C[*:2])cc2)ccc1C[*:1]; TBMB = c1c(C[*:1])cc(C[*:3])cc1C[*:2]; mXylylene = c1cc(C[*:1])cc(C[*:2])c1; oXylylene = c1ccc(C[*:2])c(C[*:1])c1; NH(CH2CH2O)2CH2CH2NH2 = NCCOCCOCCN*; X6 = c1cc(C[*:1])c2c(C[*:2])cccc2c1; pXylylene = c1cc(C[*:2])ccc1C[*:1]; Palmitoyl = CCCCCCCCCCCCCCCC(=O)*; X4 = c1cc(CSCCN[*:2])cc(C[*:1])c1; X3 = O=S(=O)(CC[*:1])CC[*:2]; ξF = NC(Cc1ccccc1)C(=O)O; Mpa = O=C(O)CCS Bounds are passed on as bounds.

What is called EC50 is the concentration needed to bring the measured effect to its halfway point.

This assay concerns the target T1, Ferroportin (Homo sapiens, UniProt Q9NP59).
T1 sequence (Q9NP59 whole entry): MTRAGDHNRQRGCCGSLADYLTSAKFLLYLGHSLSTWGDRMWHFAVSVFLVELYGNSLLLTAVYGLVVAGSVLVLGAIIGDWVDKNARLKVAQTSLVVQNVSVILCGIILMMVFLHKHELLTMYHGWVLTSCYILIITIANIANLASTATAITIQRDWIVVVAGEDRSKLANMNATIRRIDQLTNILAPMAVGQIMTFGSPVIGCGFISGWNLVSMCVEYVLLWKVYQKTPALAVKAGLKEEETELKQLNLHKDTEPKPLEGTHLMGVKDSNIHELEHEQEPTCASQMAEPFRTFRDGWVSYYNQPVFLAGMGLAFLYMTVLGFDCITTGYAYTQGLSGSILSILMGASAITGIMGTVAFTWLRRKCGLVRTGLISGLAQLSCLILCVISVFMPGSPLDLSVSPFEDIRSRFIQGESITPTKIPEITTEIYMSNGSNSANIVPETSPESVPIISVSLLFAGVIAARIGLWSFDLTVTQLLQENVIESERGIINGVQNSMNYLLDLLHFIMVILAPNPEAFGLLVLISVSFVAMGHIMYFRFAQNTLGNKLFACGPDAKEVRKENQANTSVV
The assay is described as follows: Agonist activity at GFP-fused human FPN transfected in HEK293 cells assessed as protein degradation after 24 hrs by flow cytometric analysis. The assay is classed as cell-based. Put shortly: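 HEK293:TREX-Fpn-GFP cells (human ferroportin-GFP, doxycycline-inducible) plated on poly-D-lysine with 20 μM FAC, induced with 500 ng/mL doxycycline for 24 h, washed, then peptide-treated 24 h. Green fluorescence read by flow cytometry at 1 × 10^6 cells/mL, gated against uninduced cells. Activity expressed as fraction of hep25: 1 − [(Fx − Fhep25)/(Funtreated − Fhep25)]. 3–6 independent repeats.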
(In general: A flow cytometer gives signals particle by particle.)
With `C[C@@H](O)[C@H](NC(=O)CNCC(=O)O)C(=O)N[C@H]1CSCc2cccc(c2)CSC[C@@H](C(N)=O)NC(=O)[C@H](Cc2ccccc2)NC(=O)[C@H](CCCNC(=N)N)NC(=O)[C@H](CS)NC(=O)[C@H](CCCNC(=N)N)NC(=O)[C@@H]2CCCN2C(=O)[C@H](C(c2ccccc2)c2ccccc2)NC1=O`, the EC50 worked out at 75.1 nM.

On to `N=C(N)NCCC[C@@H]1NC(=O)[C@H](CS)NC(=O)[C@H](CCCNC(=N)N)NC(=O)[C@H](NC(=O)CC(c2ccccc2)c2ccccc2)CSCc2cccc(c2)CSC[C@@H](C(N)=O)NC(=O)[C@H](Cc2ccccc2)NC1=O` ({Propanoyl(3,3-Ph2)}-[dC]RCRFC-NH2; linker 1-6 via mXylylene), for which the EC50 was 335 nM. As for `CC(=O)N[C@H]1CSCc2ccccc2CSC[C@@H](C(N)=O)NC(=O)[C@H](Cc2ccccc2)NC(=O)[C@H](CCCNC(=N)N)NC(=O)[C@H](CS)NC(=O)[C@H](CCCNC(=N)N)NC(=O)[C@@H]2CCCN2C(=O)[C@H](Cc2ccccc2)NC1=O` (Ac-CFPRCRFC-NH2; linker 1-8 via oXylylene), the figure is 599 nM; as for `CC(=O)N[C@H]1CSCc2cccc(c2)CSC[C@@H](C(N)=O)NC(=O)[C@H](Cc2ccccc2)NC(=O)[C@H](CCCNC(=N)N)NC(=O)[C@H](CS)NC(=O)[C@H](CCCNC(=N)N)NC(=O)[C@@H]2CCCN2C(=O)[C@H](Cc2ccccc2)NC1=O` (Ac-CFPRCRFC-NH2; linker 1-8 via mXylylene), 272 nM; as for `CC(=O)N[C@H]1CSCc2cc3cc(c2)CSC[C@H](NC(=O)C(Cc2ccccc2)NC(=O)[C@H](CCCNC(=N)N)NC(=O)[C@H](CS)NC(=O)[C@H](CCCNC(=N)N)NC(=O)[C@@H]2CCCN2C(=O)[C@H](Cc2ccccc2)NC1=O)C(=O)N[C@@H](Cc1ccccc1)C(=O)N1CCC[C@H]1C(=O)N[C@@H](CCCNC(=N)N)C(=O)N[C@@H](CS)C(=O)N[C@@H](CCCNC(=N)N)C(=O)N[C@@H](Cc1ccccc1)C(=O)N[C@H](C(N)=O)CSC3` (some centres not stated) (Ac-CFPRCR[ξF]CFPRCRFC-NH2; linker 1-8-15 via TBMB), more than 600 nM. As for `N=C(N)NCCC[C@@H]1NC(=O)[C@H](CS)NC(=O)[C@H](CCCNC(=N)N)NC(=O)[C@H](NC(=O)CC(c2ccccc2)c2ccccc2)CSCc2cccc(c2)CSCCNC(=O)[C@H](Cc2ccccc2)NC1=O`, the figure is 269 nM; as for `CC(=O)N[C@H]1CSCc2ccc(cc2)Oc2ccc(cc2)CSC[C@@H](C(N)=O)NC(=O)[C@H](Cc2ccccc2)NC(=O)[C@H](CCCNC(=N)N)NC(=O)[C@H](CS)NC(=O)[C@H](CCCNC(=N)N)NC(=O)[C@@H]2CCCN2C(=O)[C@H](Cc2ccccc2)NC1=O` (Ac-CFPRCRFC-NH2; linker 1-8 via X7), 477 nM; as for `CC(=O)N[C@H]1CSCc2ccc(cc2)CSC[C@@H](C(N)=O)NC(=O)[C@H](Cc2ccccc2)NC(=O)[C@H](CCCNC(=N)N)NC(=O)[C@H](CS)NC(=O)[C@H](CCCNC(=N)N)NC(=O)[C@@H]2CCCN2C(=O)[C@H](Cc2ccccc2)NC1=O` (Ac-CFPRCRFC-NH2; linker 1-8 via pXylylene), 586 nM.

For `CCCCCCCCCCCCCCCC(=O)N[C@H]1CSCc2cccc(c2)CSC[C@@H](C(N)=O)NC(=O)[C@H](Cc2ccccc2)NC(=O)[C@H](CCCNC(=N)N)NC(=O)[C@H](CS)NC(=O)[C@H](CCCNC(=N)N)NC(=O)[C@@H]2CCCN2C(=O)[C@H](C(c2ccccc2)c2ccccc2)NC1=O` (Palmitoyl-C[Dip]PRCRFC-NH2; linker 1-8 via mXylylene), the EC50 was more than 600 nM. As for `CCCCCCCCCCCCCCCC(=O)N[C@H]1CSCc2cccc(c2)CSCCNC(=O)[C@H](Cc2ccccc2)NC(=O)[C@H](CCCNC(=N)N)NC(=O)[C@H](CS)NC(=O)[C@H](CCCNC(=N)N)NC(=O)[C@@H]2CCCN2C(=O)[C@H](C(c2ccccc2)c2ccccc2)NC1=O` (Palmitoyl-C[Dip]PRCRF; linker 1-C via X4), the figure is 369 nM; as for `CC(=O)N[C@H]1CSCC(=O)NCCNC(=O)CSC[C@@H](C(N)=O)NC(=O)[C@H](Cc2ccccc2)NC(=O)[C@H](CCCNC(=N)N)NC(=O)[C@H](CS)NC(=O)[C@H](CCCNC(=N)N)NC(=O)[C@@H]2CCCN2C(=O)[C@H](Cc2ccccc2)NC1=O` (Ac-CFPRCRFC-NH2; linker 1-8 via CH2CONHCH2CH2NHCOCH2), more than 600 nM. For `CC(=O)N[C@H]1CSCc2cccc(c2)Cc2cccc(c2)CSC[C@@H](C(N)=O)NC(=O)[C@H](Cc2ccccc2)NC(=O)[C@H](CCCNC(=N)N)NC(=O)[C@H](CS)NC(=O)[C@H](CCCNC(=N)N)NC(=O)[C@@H]2CCCN2C(=O)[C@H](Cc2ccccc2)NC1=O` (Ac-CFPRCRFC-NH2; linker 1-8 via X5) the value was 517 nM; for `C[C@@H](O)[C@H](NC(=O)CNCC(=O)O)C(=O)N[C@H]1CSCc2cccc(c2)CSC[C@@H](C(N)=O)NC(=O)[C@H](Cc2ccccc2)NC(=O)[C@H](CCCNC(=N)N)NC(=O)[C@H](CS)NC(=O)[C@H](CCCNC(=N)N)NC(=O)[C@@H]2CCCN2C(=O)[C@H](Cc2ccccc2)NC1=O`, 532 nM; for `CCCCCCCCCCCCCCCC(=O)N[C@H](C(=O)N[C@H]1CSCc2cccc(c2)CSCCNC(=O)[C@H](Cc2ccccc2)NC(=O)[C@H](CCCNC(=N)N)NC(=O)[C@H](CS)NC(=O)[C@H](CCCNC(=N)N)NC1=O)C(c1ccccc1)c1ccccc1` (Palmitoyl-[Dip]CRCRF; linker 2-C via X4), more than 600 nM. Take `CC(=O)N[C@H]1CSCc2cccc(n2)CSC[C@@H](C(N)=O)NC(=O)[C@H](Cc2ccccc2)NC(=O)[C@H](CCCNC(=N)N)NC(=O)[C@H](CS)NC(=O)[C@H](CCCNC(=N)N)NC(=O)[C@@H]2CCCN2C(=O)[C@H](Cc2ccccc2)NC1=O` (Ac-CFPRCRFC-NH2; linker 1-8 via Pyridine(2,6-diCH2)): the EC50 was more than 600 nM. As for `CCCCCCCCCCCCCCCC(=O)N[C@@H](C(=O)N[C@H]1CSCc2cccc(c2)CSCCNC(=O)[C@H](Cc2ccccc2)NC(=O)[C@H](CCCNC(=N)N)NC(=O)[C@H](CS)NC(=O)[C@H](CCCNC(=N)N)NC1=O)C(c1ccccc1)c1ccccc1` (Palmitoyl-[dDip]CRCRF; linker 2-C via X4), the figure is 458 nM; as for `CC(=O)N[C@H]1CSCc2cccc3cccc(c23)CSC[C@@H](C(N)=O)NC(=O)[C@H](Cc2ccccc2)NC(=O)[C@H](CCCNC(=N)N)NC(=O)[C@H](CS)NC(=O)[C@H](CCCNC(=N)N)NC(=O)[C@@H]2CCCN2C(=O)[C@H](Cc2ccccc2)NC1=O` (Ac-CFPRCRFC-NH2; linker 1-8 via X6), more than 600 nM; as for `N=C(N)NCCC[C@@H]1NC(=O)[C@H](CS)NC(=O)[C@H](CCCNC(=N)N)NC(=O)[C@@H]2CCCN2C(=O)[C@H](C(c2ccccc2)c2ccccc2)NC(=O)CCSCc2cccc(c2)CSC[C@@H](C(=O)NCCOCCOCCN)NC(=O)[C@H](Cc2ccccc2)NC1=O` ([Mpa][Dip]PRCRFC-{NH(CH2CH2O)2CH2CH2NH2}; linker 1-8 via mXylylene), 92.3 nM. For `CC(=O)N[C@H]1CSCc2cccc(c2)CSC[C@@H](C(=O)NCCOCCOCCN)NC(=O)[C@H](Cc2ccccc2)NC(=O)[C@H](CCCNC(=N)N)NC(=O)[C@H](CS)NC(=O)[C@H](CCCNC(=N)N)NC(=O)[C@@H]2CCCN2C(=O)[C@H](C(c2ccccc2)c2ccccc2)NC1=O` (Ac-C[Dip]PRCRFC-{NH(CH2CH2O)2CH2CH2NH2}; linker 1-8 via mXylylene) the value was 165 nM; for `CC(=O)N[C@H]1CSCc2cccc(c2)CSC[C@@H](C(N)=O)NC(=O)[C@H](Cc2ccccc2)NC(=O)[C@H](CCCNC(=N)N)NC(=O)[C@H](CS)NC(=O)[C@H](CCCNC(=N)N)NC(=O)[C@@H]2CCCN2C(=O)[C@H](C(c2ccccc2)c2ccccc2)NC1=O` (Ac-C[Dip]PRCRFC-NH2; linker 1-8 via mXylylene), 54.3 nM; for `CC(=O)N[C@H]1CSCCS(=O)(=O)CCSC[C@@H](C(N)=O)NC(=O)[C@H](Cc2ccccc2)NC(=O)[C@H](CCCNC(=N)N)NC(=O)[C@H](CS)NC(=O)[C@H](CCCNC(=N)N)NC(=O)[C@@H]2CCCN2C(=O)[C@H](Cc2ccccc2)NC1=O` (Ac-CFPRCRFC-NH2; linker 1-8 via X3), more than 600 nM.

For `N=C(N)NCCC[C@@H]1NC(=O)[C@@H](NC(=O)CC(c2ccccc2)(c2ccccc2)c2ccccc2)CSCc2cccc(c2)CSC[C@@H](C(N)=O)NC(=O)[C@H](Cc2ccccc2)NC(=O)[C@H](CCCNC(=N)N)NC(=O)[C@H](CS)NC1=O` (X2-CRCRFC-NH2; linker 1-6 via mXylylene), the EC50 amounted to 113 nM.

These data come from ChEMBL document CHEMBL3621052, “Small cyclic agonists of iron regulatory hormone hepcidin” (Bioorg Med Chem Lett, 2015).
